The source of these data is the RNAGym collection of RNA variant scans (doi:10.1126/science.aae0568).

First the molecules themselves.
B1: tRNA (parent)
chain: GUUCCGUUGGCGUAAUGGUAACGCGUCUCCCUCCUAAGGAGAAGACUGCGGGUUCGAGUCCCGUACGGAACG

This sample holds only a part of the variants without activity. Some results are limits rather than exact numbers.

The data set covers variants of B1. In words: yeast fitness relative to wild type (ratio to wild type); higher = fitter; tRNA-Arg(CCU), competitive growth, 37 C, YPD. In outline:
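Gene amplicons from the start population and from each of six end populations were read by 100-nucleotide paired-end sequencing. Those end populations came from pooled Saccharomyces cerevisiae strains carrying tRNA-Arg(CCU) gene variants at the native locus, competed in YPD at 37°C for 24 hours. Fitness relative to wild type was worked out from changes in genotype frequencies. Genotypes needed ≥ 100 starting reads, and estimates < 0.5 were set to 0.5.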
Regarding GUUCCGUUGGCGUAAUGGUAACGCGUCUCCCUCCUAACGAGAAGUCUGCGGGUUCGAGUCCCCUAGGGAACG, the yeast fitness was at most 0.5.
As for GUUCCGUUGGCGUAAUGGUAACGCGUCUCCCUCCUAACGAAAAGACUGCGGGUUUGAGUCCCGUACCGAACG, the figure is at most 0.5; as for GUUCCGUUGGCGUAAUGGUAACGCGUCUCCCUCCUAACGAGAAGACUGCGGGUUCGAGUCUCGUACGGAACG, 0.646.
As for GUUCCGUUGGCGUAAUGGUAACGCGUCUCCCUCCUAACGAGAAGACUGCGAGUUCGUGUCCCGUACGGAACG, the figure is at most 0.5; as for GUUCCGUUGGCGUAAUGGUAACGCGUCUCCCUCCUAAAGAGAAGACUGCGGGUUCGAGGCCCGUACGGGACG, at most 0.5; as for GUUCCGUUGGCGUAAUGGUAACGCGUCUCCCUCCUAAGACGAAGACUGCGGGUUCGAGUUCCGUACGUAACG, at most 0.5.
GUUCCGUUGGCGUAAUGGUAACGCGUCUCCCUCCUAACAAGACGACUGCGGGUUCGAGUGCCGUCCGGAACG: the yeast fitness was 0.518.
Turning to GUUCCGUUGGCGUAAUGGUAACGCGUCUCCCUCCUAAGAAGGAGACUGCGGGUUCGAGUCCCGUACCGAACG, the yeast fitness was at most 0.5.
As for GUUCCGUUGGCGUAAUGGUAACGCGUCUCCCUCCUAAGAAGGAGACUGCGGGUUCGAGUCCCGUAUGGAACG, the figure is at most 0.5; as for GUUCCGUUGGCGUAAUGGUAACGCGUCUCCCUCCUAACGAGAAGACUACGGGUUCGAGUCCCGUACGGAACG, 0.744.
For GUUCCGUUGGCGUAAUGGUAACGCGUCUCCCUCCUAACGAGAAAACUGCGGGUUCGAGUCCCGUGCGGAACG, the yeast fitness was at most 0.5.
The same measure for GUUCCGUUGGCGUAAUGGUAACGCGUCUCCCUCCUAACGAGAAGUCUGCGGGUACGAGUCUCGUACGGAACG: at most 0.5; for GUUCCGUUGGCGUAAUGGUAACGCGUCUCCCUCCUAAGAAGAAGAUUGCGGGUUCGAGUCCCGUACAGAACG: 0.575.
Consider GUUCCGUUGGCGUAAUGGUAACGCGUCUCCCUCCUAACGAGAAGACUGCAGGUUCGAGUCCCGCACGGAACG, for which the yeast fitness came out at 0.832.
The same measure for GUUCCGUUGGCGUAAUGGUAACGCGUCUCCCUCCUAACGAGGAGACUGCGGGUUCGAGUCCCGUACGGACCG: at most 0.5.
As for GUUCCGUUGGCGUAAUGGUAACGCGUCUCCCUCCUAACGAGAAGACUGCGGGUUAGAGUCCCGUACGGAACG, the figure is 0.508; as for GUUCCGUUGGCGUAAUGGUAACGCGUCUCCCUCCUAAGAAGAAGAUUGCGGGUUCGAGACCCGUACGGACCG, at most 0.5; as for GUUCCGUUGGCGUAAUGGUAACGCGUCUCCCUCCUAACGAGAAGACUGCGGGUUCGAGUCCCGUUUGGAACG, 0.657.
For the variant GUUCCGUUGGCGUAAUGGUAACGCGUCUCCCUCCUAACGAGAAGAGUGGGCGUUCGAGUCUCGUACGGAACG, the yeast fitness was 0.593.
As for GUUCCGUUGGCGUAAUGGUAACGCGUCUCCCUCCUAACGAGAAGACUGCGGGUUCGAGUCCCGUACGAAACG, the figure is 0.62; as for GUUCCGUUGGCGUAAUGGUAACGCGUCUCCCUCCUAAGAAGAAGACUGCGGGUUCGAGUCGCGUACGGAACG, 0.585; as for GUUCCGUUGGCGUAAUGGUAACGCGUCUCCCUCCUAACGAGAAGACUGCGGGUUCGAGUCCUGUACGGAACG, 0.687.
Regarding GUUCCGUUGGCGUAAUGGUAACGCGUCUCCCUCCUAAAGAGAAGACUGCGGGUCCGAGUCCCGUACGGAACG, the yeast fitness was 0.72.
In the case of GUUCCGUUGGCGUAAUGGUAACGCGUCUCCCUCCUAACGAGAAGAGUGCGCGUUCGCGUCUCGUACGGAACG, the yeast fitness is at most 0.5.
As for GUUCCGUUGGCGUAAUGGUAACGCGUCUCCCUCCUAAGAAGAAGACUGCGGGUUCGAGUCGCGUACGGAUCG, the yeast fitness is at most 0.5.
The same measure for GUUCCGUUGGCGUAAUGGUAACGCGUCUCCCUCCUAAGAAGAAGACUGCGGGUUCGAGUUCAGUACGGAACG: 0.505; for GUUCCGUUGGCGUAAUGGUAACGCGUCUCCCUCCUAACGAGAAGAAUGCGGGUUCGAGCCCCGUACGAAACG: at most 0.5.
For GUUCCGUUGGCGUAAUGGUAACGCGUCUCCCUCCUAACGAGCAGACUGCGGGUUCGAGUCCCGUCCGGAACG, the yeast fitness is at most 0.5.
Regarding GUUCCGUUGGCGUAAUGGUAACGCGUCUCCCUCCUAAAGAGAAGACUGCGGGUUCGAGGCCCGUACGGAACG, the yeast fitness stood at 0.705.
The same measure for GUUCCGUUGGCGUAAUGGUAACGCGUCUCCCUCCUAACGAGAAGACUGUGGGUACGAGUCCCGUCCGGAACG: at most 0.5; for GUUCCGUUGGCGUAAUGGUAACGCGUCUCCCUCCUAACGAGAAGACUGCGGGUUCGAGUCCCGAAUGGAACG: at most 0.5; for GUUCCGUUGGCGUAAUGGUAACGCGUCUCCCUCCUAAGAAGAAGAUUGCGGGUUCGAGUCCCGUACGGAACG: 0.978.
For the variant GUUCCGUUGGCGUAAUGGUAACGCGUCUCCCUCCUAAUGAGAAGACUGCGGGUUCGAGUCCCAUACGGAACG, the yeast fitness was 0.743.
As for GUUCCGUUGGCGUAAUGGUAACGCGUCUCCCUCCUAAGAAGUAGACUGAGGGUUCGAGUCCCGUACGGAACG, the figure is at most 0.5; as for GUUCCGUUGGCGUAAUGGUAACGCGUCUCCCUCCUAACGAGGGGACUGCGGGUUCGAGUCCCGUACGGAACG, at most 0.5.
Consider GUUCCGUUGGCGUAAUGGUAACGCGUCUCCCUCCUAAUGAGAAGACUGCGGGUUCGAGUCCCGUACGGCACG, for which the yeast fitness was determined as 0.892.
The same measure for GUUCCGUUGGCGUAAUGGUAACGCGUCUCCCUCCUAACGACAAGACUGCGGGUUCGAGUCUCGUACGGAACG: at most 0.5.
As for GUUCCGUUGGCGUAAUGGUAACGCGUCUCCCUCCUAACGAGAAGACUGGGGGUUCGAGUCCCGUACGGAACG, the figure is 0.743.
GUUCCGUUGGCGUAAUGGUAACGCGUCUCCCUCCUAACGAGAAGACUGCGGGCUCGUGUCCCGUACGGAACG: the yeast fitness is at most 0.5.
Regarding GUUCCGUUGGCGUAAUGGUAACGCGUCUCCCUCCUAACGAGAAGACUGCGGGUUCGAGUCCCGUCCGGAACG, the yeast fitness is 0.578.
Consider GUUCCGUUGGCGUAAUGGUAACGCGUCUCCCUCCUAACGAGAAGACUGCGGGUUCGAGUCCCGUUCGGAACG, for which the yeast fitness turned out to be 0.723.
Consider GUUCCGUUGGCGUAAUGGUAACGCGUCUCCCUCCUAACGAGAAGCCUGCGGGUUCGCGUCCCGUACGGAUCG, for which the yeast fitness is at most 0.5.
The same measure for GUUCCGUUGGCGUAAUGGUAACGCGUCUCCCUCCUAACGAGAAGACUGCGGGUUCGAGUCCAGUACCGAACG: at most 0.5; for GUUCCGUUGGCGUAAUGGUAACGCGUCUCCCUCCUAACGAGAAGACUGCGAGUUCGAAUCCCGUACGGAACG: 0.517.
GUUCCGUUGGCGUAAUGGUAACGCGUCUCCCUCCUAAUGAGAAGACUGCGCGUUCGAGUCCCGUACGGAACG: the yeast fitness was at most 0.5.
With GUUCCGUUGGCGUAAUGGUAACGCGUCUCCCUCCUAACGAGAAGACUACGGGUUCGAGUCACGUACCGAACG, the yeast fitness is at most 0.5.
As for GUUCCGUUGGCGUAAUGGUAACGCGUCUCCCUCCUAAGAAGAAGCCUGCGGGUUCGAGUCCCGUUUGGAACG, the yeast fitness was at most 0.5.
As for GUUCCGUUGGCGUAAUGGUAACGCGUCUCCCUCCUAAGAAGGAGACUGCGGGUUCGAGACCCGUACGGAACG, the figure is at most 0.5; as for GUUCCGUUGGCGUAAUGGUAACGCGUCUCCCUCCUAACGAGAAGACUGCGGGUUCGAGUACCGUACGGAGCG, 0.582.
Regarding GUUCCGUUGGCGUAAUGGUAACGCGUCUCCCUCCUAACGAGAAGACUGCGGGUUCGAGUUCCGUACGGAACG, the yeast fitness is 0.571.
As for GUUCCGUUGGCGUAAUGGUAACGCGUCUCCCUCCUAACGAGAAGACUGCGGGUUCGAGUGCCGUACGGAACG, the figure is 0.567; as for GUUCCGUUGGCGUAAUGGUAACGCGUCUCCCUCCUAACGAGAAGACUGCGGGUUCGAGUCCCGUACGGUCCG, 0.557.
As for GUUCCGUUGGCGUAAUGGUAACGCGUCUCCCUCCUAAGAAGCAGACUGCGGGUUCGAGUCCCGUAUGGAACG, the figure is 0.542.
As to GUUCCGUUGGCGUAAUGGUAACGCGUCUCCCUCCUAAUGGGAAGACUGUGGGUUCGAGUCCCGUACGGAACG, the yeast fitness is at most 0.5.
As for GUUCCGUUGGCGUAAUGGUAACGCGUCUCCCUCCUAAUGAGAAGAAUGCGGGUUCGAGUCCCGUACGGAACG, the figure is 0.783; as for GUUCCGUUGGCGUAAUGGUAACGCGUCUCCCUCCUAACGAGAAGUCUGCGGGUUCGAGUCCCGUACGGAACG, 0.599; as for GUUCCGUUGGCGUAAUGGUAACGCGUCUCCCUCCUAACGAGAAGACUGCGGGUUCGAGUCCCCUGCGGAACG, at most 0.5.
The same measure for GUUCCGUUGGCGUAAUGGUAACGCGUCUCCCUCCUAACGAGAAGACGGCGGGUUCGAGUCCUGUACGGAACG: 0.521; for GUUCCGUUGGCGUAAUGGUAACGCGUCUCCCUCCUAACGAGAAGACUGCGGGUACGAGUCCCGUCCGGAACG: 0.567.
The same measure for GUUCCGUUGGCGUAAUGGUAACGCGUCUCCCUCCUAACGAGAAGACUGCGGGUUCGAGUCCCGUACUGAACG: 0.549; for GUUCCGUUGGCGUAAUGGUAACGCGUCUCCCUCCUAACGAGAAGACUGCGGGUUCGAGUCCCGUACAGAACG: 0.769.
Regarding GUUCCGUUGGCGUAAUGGUAACGCGUCUCCCUCCUAAGAAGAAGACUGCGGGUUCGAGUCCCGUACGGAUCG, the yeast fitness worked out at 0.915.
As to GUUCCGUUGGCGUAAUGGUAACGCGUCUCCCUCCUAAGAAGAAGACUGCGGGUUCGAGUCCCGUACGGAGCG, the yeast fitness worked out at 0.871.
In the case of GUUCCGUUGGCGUAAUGGUAACGCGUCUCCCUCCUAAGAAGAAGACUGCGGGUUCGAGUUCCGUACGGAACG, the yeast fitness amounted to 0.81.
In the case of GUUCCGUUGGCGUAAUGGUAACGCGUCUCCCUCCUAACGCGAAGACUGCGGGUUCGAGUCCCGUACGGAACG, the yeast fitness is 1.02.
As for GUUCCGUUGGCGUAAUGGUAACGCGUCUCCCUCCUAAGAAGAAGACUGCGGGUUCGAGUCCCGUACGGAACG, the figure is 0.986; as for GUUCCGUUGGCGUAAUGGUAACGCGUCUCCCUCCUAACGACAAGACUGCGGGUUCGAGUCCCGUAUGGAACG, at most 0.5; as for GUUCCGUUGGCGUAAUGGUAACGCGUCUCCCUCCUAACGAGAAGACUGCGGGUUCCAGUCCCGUACGGAACG, 0.516.
As for GUUCCGUUGGCGUAAUGGUAACGCGUCUCCCUCCUAAUGAGAAGACUGCGGGUUCGAGUACCGUACGGAACG, the figure is 0.541; as for GUUCCGUUGGCGUAAUGGUAACGCGUCUCCCUCCUAACGAGAAGACGGCGGGUUCGAGCCCCGUACGGAACG, at most 0.5; as for GUUCCGUUGGCGUAAUGGUAACGCGUCUCCCUCCUAACGAGAAGACUGCGGGUUCGAGUCCCGUACGGAGCG, 0.756.
The same measure for GUUCCGUUGGCGUAAUGGUAACGCGUCUCCCUCCUAAGAAGAAGACUGCGGGUUCGCGUCCCGUACGGAACG: 0.663; for GUUCCGUUGGCGUAAUGGUAACGCGUCUCCCUCCUAAGAAGAAGAAUGCGGGUUCGAGUCCCGUUCGGAACG: 0.581; for GUUCCGUUGGCGUAAUGGUAACGCGUCUCCCUCCUAACGAGAACAAUGCGGGUUCGAGUCCCGUACGGAACG: 0.814.
Consider GUUCCGUUGGCGUAAUGGUAACGCGUCUCCCUCCUAACGUGAAGACUGCGGGUUCGAGUCGCGUACGGAACG, for which the yeast fitness was at most 0.5.
